Data published in ChEMBL document CHEMBL3272313, “3-Hydroxy-17-aralkylmorphinans as potential opiate receptor-site-directed alkylating agents” (J Med Chem, 1977).
The source made the active and inactive calls. The calls are words filed in the database; no cut-off is given here.

Tests used:
Mus musculus [1] = experiment: Ratio of morphine ED50 to compound ED50 for sc dosed Swiss-Webster mouse; type: functional
Mus musculus [2] = experiment: Analgesic activity in sc dosed Swiss-Webster mouse time of peak effect; type: functional
Mus musculus [3] = experiment: Analgesic activity in sc dosed Swiss-Webster mouse after 30 mins; type: functional; settings: 0.5 h
Mus musculus [4] = experiment: Inhibition of morphine sulfate-induced analgesic activity in Swiss-Webster mouse at 2.6 mg/kg, sc after 2.5 hrs; type: functional, organism-based; set-up: dose 2.6 mg/kg
Outline: (§1)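 Male Swiss-Webster mice, 20–25 g. Challenge was 10 mg/kg morphine sulfate in 8–10 mice, read by the modified D'Amour–Smith test. Where block was seen, morphine ED50 (95% limits) was found by Litchfield–Wilcoxon.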

Mus musculus [5] = experiment: Analgesic activity in Swiss-Webster mouse assessed as time required for sustainance of activity at 2.6 mg/kg, sc; type: functional; settings: route subcutaneous
Mus musculus [6] = experiment: Analgesic activity in Swiss-Webster mouse assessed as time required for sustainance of activity at 100 mg/kg, sc; type: functional; settings: route subcutaneous
Mus musculus [7] = experiment: Inhibition of morphine sulfate-induced analgesic activity in Swiss-Webster mouse at 100 mg/kg, sc after 2 hrs; type: functional, organism-based; set-up: dose 100 mg/kg; outline: as §1
Mus musculus [8] = experiment: Analgesic activity in Swiss-Webster mouse assessed as time required for sustainance of activity at 50 mg/kg, sc; type: functional; settings: route subcutaneous
Mus musculus [9] = experiment: Inhibition of morphine sulfate-induced analgesic activity in Swiss-Webster mouse at 50 mg/kg, sc after 2 hrs; type: functional, organism-based; set-up: dose 50 mg/kg; outline: as §1
Mus musculus [10] = experiment: Analgesic activity in Swiss-Webster mouse assessed as time required for sustainance of activity at 2.7 mg/kg, sc; type: functional; settings: route subcutaneous
Mus musculus [11] = species on record: Mus musculus; experiment: Narcotic agonist activity in morphine-dependent mouse assessed as suppression of abstinence; type: functional, organism-based
Outline: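 Single-dose suppression test in morphine-dependent mice after withdrawal (method of Takemori et al.); compound given sc.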

Mus musculus [12] = experiment: Analgesic activity in Swiss-Webster mouse assessed as time required for sustainance of activity at 0.81 mg/kg, sc; type: functional; settings: route subcutaneous
Mus musculus [13] = experiment: Inhibition of morphine sulfate-induced analgesic activity in Swiss-Webster mouse at 0.81 mg/kg, sc after 2.5 hrs; type: functional, organism-based; set-up: dose 0.81 mg/kg; outline: as §1
Mus musculus [14] = experiment: Inhibition of morphine sulfate-induced analgesic activity in Swiss-Webster mouse at 100 mg/kg, sc after 1 hr; type: functional, organism-based; set-up: dose 100 mg/kg; outline: as §1
Mus musculus [15] = experiment: Analgesic activity in Swiss-Webster mouse assessed as time required for sustainance of activity at 20 mg/kg, sc; type: functional; settings: route subcutaneous
Mus musculus [16] = experiment: Analgesic activity in Swiss-Webster mouse assessed as time required for sustainance of activity at 40 mg/kg, sc; type: functional; settings: route subcutaneous
Mus musculus [17] = experiment: Inhibition of morphine sulfate-induced analgesic activity in Swiss-Webster mouse at 40 mg/kg, sc after 3 hrs; type: functional, organism-based; set-up: dose 40 mg/kg; outline: as §1
Mus musculus [18] = experiment: Inhibition of morphine sulfate-induced analgesic activity in Swiss-Webster mouse at 5.3 mg/kg, sc after 3 hrs; type: functional, organism-based; set-up: dose 5.3 mg/kg; outline: as §1
Mus musculus [19] = experiment: Analgesic activity in Swiss-Webster mouse assessed as time required for sustainance of activity at 5.3 mg/kg, sc; type: functional; settings: route subcutaneous
Mus musculus [20] = experiment: Inhibition of morphine sulfate-induced analgesic activity in Swiss-Webster mouse at 80 mg/kg, sc after 1 hr; type: functional, organism-based; set-up: dose 80 mg/kg; outline: as §1
Mus musculus [21] = experiment: Analgesic activity in Swiss-Webster mouse assessed as time required for sustainance of activity at 80 mg/kg, sc; type: functional; settings: route subcutaneous
Mus musculus [22] = experiment: Analgesic activity in Swiss-Webster mouse assessed as time required for sustainance of activity at 15 mg/kg, sc; type: functional; settings: route subcutaneous
Mus musculus [23] = experiment: Inhibition of morphine sulfate-induced analgesic activity in Swiss-Webster mouse at 100 mg/kg, sc after 3 hrs; type: functional, organism-based; set-up: dose 100 mg/kg; outline: as §1
Mus musculus [24] = experiment: Inhibition of morphine sulfate-induced analgesic activity in Swiss-Webster mouse at 350 mg/kg, sc after 2 hrs; type: functional, organism-based; set-up: dose 350 mg/kg; outline: as §1
Mus musculus [25] = experiment: Analgesic activity in Swiss-Webster mouse assessed as time required for sustainance of activity at 350 mg/kg, sc; type: functional; settings: route subcutaneous

SMILES | Time (Mus musculus [2]) [min] | ED50 (Mus musculus [3]) [mg/kg] | Time (Mus musculus [6]) [h] | also measured
CCOC(=O)/C=C/C(=O)Nc1ccc(CCN2CC[C@]34CCCC[C@H]3[C@H]2Cc2ccc(O)cc24)cc1 | 60 | 1.2 | – | Ratio ED50 (Mus musculus [1]): 4; inhibition (Mus musculus [4]): Active; Time (Mus musculus [5]): 2.5 h
CC(=O)Oc1ccc2c(c1)[C@@]13CCCC[C@H]1[C@@H](C2)N(CCCc1cccc(N2C(=O)C=CC2=O)c1)CC3 | – | > 100 | 2 | inhibition (Mus musculus [7]): Active
CC(=O)Oc1ccc2c(c1)[C@@]13CCCC[C@H]1[C@@H](C2)N(CCCc1ccc(N2C(=O)C=CC2=O)cc1)CC3 | – | > 50 | – | Time (Mus musculus [8]): 2 h; inhibition (Mus musculus [9]): Active
CCOC(=O)CCC(=O)Nc1ccc(CCN2CC[C@]34CCCC[C@H]3[C@H]2Cc2ccc(O)cc24)cc1 | 60 | 0.71 | – | Ratio ED50 (Mus musculus [1]): 4; Time (Mus musculus [10]): 4 h; inhibition (Mus musculus [11]): Active
O=C(CBr)Nc1ccc(CCN2CC[C@]34CCCC[C@H]3[C@H]2Cc2ccc(O)cc24)cc1 | 30 | 0.13 | – | Time (Mus musculus [12]): 2.5 h; inhibition (Mus musculus [13]): Active; Ratio ED50 (Mus musculus [1]): 4
CCOC(=O)/C=C\C(=O)Nc1cccc(CCCN2CC[C@]34CCCC[C@H]3[C@H]2Cc2ccc(O)cc24)c1 | – | > 100 | – | Time (Mus musculus [8]): 2 h; inhibition (Mus musculus [9]): Active
O=C(CBr)Nc1cccc(CCCN2CC[C@]34CCCC[C@H]3[C@H]2Cc2ccc(O)cc24)c1 | – | > 100 | 1 | inhibition (Mus musculus [14]): Active
CCOC(=O)CCC(=O)Nc1ccc(CCCN2CC[C@]34CCCC[C@H]3[C@H]2Cc2ccc(O)cc24)cc1 | 30 | 78.2 | 2 | inhibition (Mus musculus [7]): Active
O=C1C=CC(=O)N1c1cccc(CCCN2CC[C@]34CCCC[C@H]3[C@H]2Cc2ccc(O)cc24)c1 | – | > 50 | – | Time (Mus musculus [8]): 2 h; inhibition (Mus musculus [9]): Active
CCOC(=O)/C=C/C(=O)Nc1ccc(CCCN2CC[C@]34CCCC[C@H]3[C@H]2Cc2ccc(O)cc24)cc1 | 30 | 28.4 | 2 | inhibition (Mus musculus [7]): Active
O=C(CBr)Nc1ccccc1CCCN1CC[C@]23CCCC[C@H]2[C@H]1Cc1ccc(O)cc13 | – | > 100 | 1 | inhibition (Mus musculus [14]): Active
CCOC(=O)CCC(=O)Nc1cccc(CCCN2CC[C@]34CCCC[C@H]3[C@H]2Cc2ccc(O)cc24)c1 | 30 | 77.9 | 1 | inhibition (Mus musculus [14]): Active
O=C1C=CC(=O)N1c1cccc(CCN2CC[C@]34CCCC[C@H]3[C@H]2Cc2ccc(O)cc24)c1 | 30 | 11.4 | – | inhibition (Mus musculus [11]): Active; Time (Mus musculus [15]): 2 h
CCOC(=O)CCC(=O)Nc1ccccc1CCN1CC[C@]23CCCC[C@H]2[C@H]1Cc1ccc(O)cc13 | – | > 100 | 1 | inhibition (Mus musculus [14]): Active
CN1CC[C@]23c4c5ccc(O)c4O[C@H]2[C@@H](O)C=C[C@H]3[C@H]1C5.CN1CC[C@]23c4c5ccc(O)c4O[C@H]2[C@@H](O)C=C[C@H]3[C@H]1C5.O=S(=O)(O)O | 30 | 4.9 | – | –
CCOC(=O)CCC(=O)Nc1cccc(CCN2CC[C@]34CCCC[C@H]3[C@H]2Cc2ccc(O)cc24)c1 | 60 | 6 | – | Time (Mus musculus [16]): 3 h; inhibition (Mus musculus [17]): Active
O=C(CBr)Nc1cccc(CCN2CC[C@]34CCCC[C@H]3[C@H]2Cc2ccc(O)cc24)c1 | 30 | 0.58 | – | inhibition (Mus musculus [18]): Active; Time (Mus musculus [19]): 3 h
Br.CC1C2Cc3ccc(O)cc3C1(C)CCN2CCc1ccccc1 (stereo unspecified) [PHENAZOCINE HYDROBROMIDE] | 30 | 0.53 | – | –
O=C1C=CC(=O)N1c1ccccc1CCN1CC[C@]23CCCC[C@H]2[C@H]1Cc1ccc(O)cc13 | – | > 100 | – | inhibition (Mus musculus [20]): Active; Time (Mus musculus [21]): 1 h
O=C(CBr)Nc1ccc(CCCN2CC[C@]34CCCC[C@H]3[C@H]2Cc2ccc(O)cc24)cc1 | – | > 100 | 1 | inhibition (Mus musculus [14]): Active
CCOC(=O)CCC(=O)Nc1ccccc1CCCN1CC[C@]23CCCC[C@H]2[C@H]1Cc1ccc(O)cc13 | – | > 100 | 2 | inhibition (Mus musculus [7]): Active
CCOC(=O)/C=C/C(=O)Nc1ccccc1CCN1CC[C@]23CCCC[C@H]2[C@H]1Cc1ccc(O)cc13 | – | > 150 | – | –
CCOC(=O)/C=C/C(=O)Nc1cccc(CCN2CC[C@]34CCCC[C@H]3[C@H]2Cc2ccc(O)cc24)c1 | 60 | 5.6 | – | inhibition (Mus musculus [11]): Active; Time (Mus musculus [15]): 3 h
CCOC(=O)/C=C\C(=O)Nc1cccc(CCN2CC[C@]34CCCC[C@H]3[C@H]2Cc2ccc(O)cc24)c1 | 60 | 2.3 | – | Time (Mus musculus [22]): 3 h; inhibition (Mus musculus [11]): Active
CC(=O)Oc1ccc2c(c1)[C@@]13CCCC[C@H]1[C@@H](C2)N(CCCc1ccccc1N1C(=O)C=CC1=O)CC3 | 30 | 48.4 | 3 | inhibition (Mus musculus [23]): Active
CCOC(=O)/C=C\C(=O)Nc1ccccc1CCCN1CC[C@]23CCCC[C@H]2[C@H]1Cc1ccc(O)cc13 | – | > 100 | 2 | inhibition (Mus musculus [7]): Active
CCOC(=O)/C=C/C(=O)Nc1ccccc1CCCN1CC[C@]23CCCC[C@H]2[C@H]1Cc1ccc(O)cc13 | 15 | 84 | – | inhibition (Mus musculus [24]): Active; Time (Mus musculus [25]): 2 h
CC(=O)Oc1ccc2c(c1)[C@@]13CCCC[C@H]1[C@@H](C2)N(CCc1ccccc1N1C(=O)C=CC1=O)CC3 | 30 | 11.7 | – | Time (Mus musculus [15]): 2 h
